Compounds with a hit are over-represented: about 3.5% of the library has one in this group of screens.
RGS4 pot: RGS4 potentiators or activators, primary screen, cell-based, HEK293 M3R inducible RGS4, calcium flux | hit rate 0.92% among 310,000 | B-score at 10 µM | carbachol calcium flux Fluo4; hits give low values;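 active = B-score of the integrated calcium signal more than 4 SD below the library mean, with starting fluorescence not abnormally high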;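 also: negative B-score means reduced calcium response which marks RGS4 activation or potentiation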
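System – HEK293 FlpIn-TREx cells, stable M3R, doxycycline-inducible RGS4 · Reagent – ECmax carbachol challenge · Times – compound preincubation 20 min at room temperature before agonist · Technique – Fluo4 fluorescence kinetic imaging of calcium · Measure – B score of integrated Fluo4 ratio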
RGS4 inh: RGS4 inhibitors, primary screen, cell-based, HEK293 M3R inducible RGS4, calcium flux; Regulator of G-protein signaling 4 (Homo sapiens), P49798; Fluo-4 calcium flux; hits give high values; triggered by carbachol at its EC20; B-score at 10 µM; hit rate 0.45% among 310,000;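 active = B-score, a plate-corrected calcium signal, over three deviations above library mean, with baseline fluorescence within five deviations of library mean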;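 also: RGS4 expression induced by doxycycline in cells with stable M3 receptor; B-score is computed from the integrated fluorescence ratio over baseline after carbachol; higher B-score means a larger calcium signal and so more RGS4 inhibition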
Target sequence (P49798 whole entry, looked up): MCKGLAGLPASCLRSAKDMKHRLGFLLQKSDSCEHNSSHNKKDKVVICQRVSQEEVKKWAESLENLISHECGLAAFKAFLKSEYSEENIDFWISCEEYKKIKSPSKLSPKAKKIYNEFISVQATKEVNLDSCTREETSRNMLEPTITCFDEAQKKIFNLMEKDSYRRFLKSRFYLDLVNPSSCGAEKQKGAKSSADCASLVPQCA
MrgX1 antag: antagonists of human MrgX1 receptor, primary screen, HEK293 cells, Fluo-4 calcium flux; BAM8-22 antagonism; hits give low values; B-score at 10 µM; Mas-related G-protein coupled receptor member X1 (Homo sapiens), Q96LB2; hit rate 1.3% among 310,000;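 active = calcium-response B-score plate-corrected more than 3 library SD below zero, starting fluorescence within 5 deviations, no agonist response on first addition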;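 also: peak minus trough fluorescence over baseline after final BAM8-22 challenge near maximal dose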
Target sequence (Q96LB2 whole entry, looked up): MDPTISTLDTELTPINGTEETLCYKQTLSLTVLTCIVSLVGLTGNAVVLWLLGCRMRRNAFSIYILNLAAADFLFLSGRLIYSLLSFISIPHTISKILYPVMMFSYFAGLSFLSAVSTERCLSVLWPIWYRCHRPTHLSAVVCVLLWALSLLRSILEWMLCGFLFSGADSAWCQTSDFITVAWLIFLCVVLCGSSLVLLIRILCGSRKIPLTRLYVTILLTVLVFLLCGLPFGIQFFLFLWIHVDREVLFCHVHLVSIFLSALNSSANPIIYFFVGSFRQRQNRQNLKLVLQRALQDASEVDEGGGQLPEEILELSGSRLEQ
MrgX1 PAM: positive allosteric modulators of MrgX1, primary screen, HEK293 cells, Fluo-4 calcium flux | FDSS; hits give high values | B-score at 10 µM | AID 588675, 2011 | hit rate 0.63% among 310,000;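 active = plate-corrected calcium response at least 3 library SD above typical, normal starting fluorescence, not activating the receptor alone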;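 also: compound read alongside a low EC10 to EC30 dose of BAM8-22 agonist; peak minus trough fluorescence over baseline measured at the second addition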
MrgX1 ag: agonists of human MrgX1 receptor, primary screen, HEK293 cells, Fluo-4 calcium flux. Fluo-4 calcium fluorescence, agonist mode; hits give high values. hit rate 0.44% among 310,000. Mas-related G-protein coupled receptor member X1 (Homo sapiens), Q96LB2. B-score at 10 µM;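 active = calcium response B-score plate-corrected fluorescence ratio at least 3 library SD, with starting fluorescence B-score inside 5 SD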
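Material: MrgX1-expressing HEK293 cells; input: 15,000 cells per well; doses: test compound given as first of three sequential additions; schedule: overnight plating before 1 h dye loading; technique: Fluo-4 NW calcium-flux fluorescence, kinetic read; evaluation: baseline-normalised fluorescence change ratio, B-scored; control set: plate-wise positive and negative controls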
MrgX1 antag conf: MrgX1 receptor antagonists, duplicate retest, confirmation, HEK293 cells, Fluo-4 calcium flux; remaining BAM8-22 calcium response % of control (hits give low values), % at 10 µM; hit rate 19% among 2,300; BAM8-22 calcium flux; hits give low values; shares compounds with MrgX1 antag; AID 602420, 2012;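 active = remaining agonist calcium response no higher than 100% minus 3 SD of agonist-only control wells, with starting fluorescence near control levels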;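 also: agonist BAM8-22 given at a near maximal EC90 to ECmax level; peak minus minimum fluorescence divided by baseline after agonist addition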
HEK293 Ca flux: nonspecific calcium signal in parental HEK293, confirmation, counter-screen for MrgX1 antagonist project, parental HEK293 cells, Fluo-4 calcium flux. shares compounds with MrgX1 antag. Fluo-4 calcium fluorescence, FDSS. fluorescence ratio F(max-min)/F0 at 10 µM. hit rate 2% among 4,000;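 active = duplicate-averaged calcium fluorescence ratio at least three times the standard deviation of buffer wells, a nonspecific response in parental cells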
HEK293 Ca counter: calcium response in parental HEK293 cells, primary screen, counter-screen for MrgX1 allosteric activator project, cell-based, Fluo-4 calcium flux, duplicate | hit rate 0.4% among 4,000 | shares compounds with MrgX1 antag | fluorescence ratio F(max-min)/F0 at 10 µM | Fluo-4 fluorescence ratio; hits give high values;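 active = calcium fluorescence ratio, averaged over duplicates, at least 3 SD of the buffer-well ratio, meaning a nonspecific response in receptor-free cells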;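 also: untransfected parental HEK293 lacking MrgX1 used as counterscreen for MrgX1 allosteric activators; fluorescence change taken during the second addition on a kinetic imager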
HEK293 Ca cntr2: calcium response in parental HEK293 cells, primary screen, counter-screen for MrgX1 agonist project, cell-based, Fluo-4 calcium flux, duplicate, agonist mode | shares compounds with MrgX1 antag | Fluo-4 calcium fluorescence (FDSS); hits give high values | fluorescence ratio F(max-min)/F0 at 10 µM | hit rate 8.7% among 4,000;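 active = calcium fluorescence ratio at least three times the spread of buffer wells, meaning a non-specific response in parental cells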
* hit, by the source's call; i = inactive; . = not tested or not shown.

SMILES | RGS4 pot | RGS4 inh | MrgX1 antag | MrgX1 PAM | MrgX1 ag | MrgX1 antag conf | HEK293 Ca flux | HEK293 Ca counter | HEK293 Ca cntr2
CC(C)C(=O)Nc1cccc(C(=O)NCc2ccc3c(c2)OCO3)c1 | i | i | i | i | i | . | . | . | .
CCN(CC(=O)Nc1c(F)cccc1F)C(=O)CNC(=O)C1CCCCC1 | i | i | i | i | i | . | . | . | .
O=C(Nc1cccc(F)c1)Nc1ccnn1C1CCN(C(=O)CCN2CCCO2)CC1 | i | i | i | i | i | . | . | . | .
CC(=O)c1cccc(NC(=O)CCn2c(=S)oc3ccccc32)c1 | i | i | i | i | i | . | . | . | .
COc1cc(Cl)ccc1NC(=O)COc1ccccc1C(=O)NN | i | i | i | i | i | . | . | . | .
Cn1cccc1C(=O)OCC(=O)N1CC(=O)Nc2ccccc21 | i | i | i | i | i | . | . | . | .
COc1ccc(NC(=O)CN(C)C(=O)c2c(C)nn(Cc3ccccc3)c2C)cc1 | i | i | i | i | i | . | . | . | .
Cc1ccnc(N2CCC(C(=O)Nc3cccc(C(F)(F)F)c3)CC2)n1 | i | i | -4.8* | i | i | i | i | i | i
CCOC(=O)Nc1nc(-c2ccc(Cl)cc2Cl)cs1 | i | i | -5.6* | i | i | i | i | i | i
O=C(CSc1ncnc2[nH]ncc12)Nc1cccc(Oc2ccccc2)c1 | i | i | i | i | i | . | . | . | .
COc1c2c(nc3ccccc13)OC(C(C)(O)COC(C)=O)C2 (stereo unspecified) | i | i | -6.5* | i | i | i | i | i | i
Cc1ccccc1N(CC(=O)N1CCN(c2ccccc2)CC1)S(C)(=O)=O | i | i | -7.7* | i | i | i | i | i | i
O=C(Nc1ccccc1O)C(c1ccccc1)c1ccccc1 | i | i | -5.1* | i | i | 76%* | i | i | i
CCOC(=O)c1csc(NC(=O)CCSc2ccccc2)n1 | i | i | -5.3* | i | i | i | i | i | i
CC1(C(=O)Nc2ccc3c(c2)OCCO3)CC1(Cl)Cl (stereo unspecified) | i | i | i | i | i | . | . | . | .
CC(=O)Cn1ncc(Br)c(Br)c1=O | i | i | . | . | . | . | . | . | .
CCCc1cc(=O)oc2cc(C)cc(OCC(=O)N3CCC(C(=O)O)CC3)c12 | i | i | i | i | i | . | . | . | .
Cn1c(=O)oc2cc(S(=O)(=O)N3CCCC(C(=O)NCCN4CCOCC4)C3)ccc21 (stereo unspecified) | . | . | -4.6* | i | i | i | i | i | i
C=CCOn1c(=O)c(-c2ccc(OC)c(OC)c2)[n+]([O-])c2ccccc21 | i | i | i | i | i | . | . | . | .
CCOC(=O)N1CCC(NC(=O)CN(C)S(=O)(=O)c2cc3c(cc2Cl)NC(=O)CO3)CC1 | i | i | -5.2* | i | i | i | i | i | i
CN(C)c1nc(SCc2ccccc2)nc(N2CCOCC2)n1 | i | i | -6.4* | i | i | i | i | i | i
CC1(C)CC(=O)c2c(Cc3ccccc3)n[nH]c2C1 | i | i | i | i | i | . | . | . | .
C/C(CC(=O)Nc1cccc(C(F)(F)F)c1)=N\NC(=O)c1cnccn1 | i | i | i | i | i | . | . | . | .
Cc1ccc(F)cc1NC(=O)CSCc1nc2sc(C)c(C)c2c(=O)[nH]1 | i | i | i | i | i | . | . | . | .
COc1ccccc1OCCNC(=O)c1ccc(C)c(S(=O)(=O)N2CCOCC2)c1 | i | i | i | i | i | . | . | . | .
SMILES | RGS4 pot | RGS4 inh | MrgX1 antag | MrgX1 PAM | MrgX1 ag | MrgX1 antag conf | HEK293 Ca flux | HEK293 Ca counter | HEK293 Ca cntr2
N#Cc1ccsc1NC(=O)c1cccc([N+](=O)[O-])c1 | i | i | i | i | i | . | . | . | .
CCc1ccc(-c2cc(C(=O)NCc3ccccn3)c3ccccc3n2)cc1 | i | i | -5.3* | i | i | 77%* | i | i | i
CCc1cccc(NC(=O)C2CCN(S(=O)(=O)c3ccc4[nH]c(=O)ccc4c3)CC2)c1 | i | i | i | i | i | . | . | . | .
NC(=O)NC(=O)COC(=O)CNS(=O)(=O)c1ccc(F)c(F)c1F | i | i | i | i | i | . | . | . | .
Cc1ccc(S(=O)(=O)N(CC(=O)Nc2ccccc2C(=O)O)c2cccc(Cl)c2C)cc1 | i | i | -7.1* | i | i | i | i | i | i
COc1ccc(NS(=O)(=O)c2cccc(C(=O)NCc3ccco3)c2)cc1 | i | i | -6.5* | i | i | i | i | i | 55*
O=C(COC(=O)C1CC2C=CC1C2)NCCc1ccccc1 (stereo unspecified) | i | i | i | i | i | . | . | . | .
CCOC(=O)N1CCC(NC(=O)CS(=O)(=O)Cc2nc(-c3ccccc3C)oc2C)CC1 | i | i | -5.3* | i | i | i | i | i | i
O=C(CN1CCC(c2nc3ccccc3s2)CC1)NCc1ccccc1 | i | i | -5.4* | i | i | i | i | i | i
CCCc1cc(=O)[nH]c(SCCN2C(=O)c3ccccc3C2=O)n1 | i | i | -5.3* | i | i | i | i | i | i
Cn1c(SCC(=O)Nc2ccc3c(c2)OCCO3)nnc1-c1ccco1 | i | i | -4.9* | i | i | i | i | i | i
CCOC(=O)CSC1=C(C#N)C(c2ccccc2Cl)C(C(=O)OC)C(=O)N1 (stereo unspecified) | i | i | -4.8* | i | i | i | i | i | i

Screens deposited in PubChem BioAssay by Johns Hopkins Ion Channel Center.
